Screening data (PubChem BioAssay)
Env fusion inh = HIV envelope-mediated fusion inhibition; HeLa-JRFL Env/CEM21 cell fusion, luciferase; inhibition, % at 12.3 µM; 360,000 tested, 1.1% active; AID 651610;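 active = mean replicate inhibition score of at least 50 and every replicate individually at or above 50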
PAX8 reporter = lowers PAX8-driven luciferase in RMG-I cells; RMG-I TPO-luciferase reporter, SteadyGlo, 24 h; 360,000 tested, 1.2% active; inhibition, % at 12.6 µM; AID 652154;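 active = mean replicate inhibition at least 60% with every replicate also reaching 60%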;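 note: luciferase light reporting Pax8 driven TPO promoter activity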
FN deposit inh = fibronectin deposition inhibition; AID 743247; inhibition, % at 12.6 µM; AH1F fibroblasts, Alexa488-fibronectin deposition fluorescence, overnight; 350,000 tested, 0.086% active;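 active = mean inhibition across replicates of 30% or more, regardless of how many single replicates reach that level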
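Assay system: AH1F fibroblasts / Quantity: 10000 cells per well / Medium: DMEM plus 2% serum, read in PBS / Reagent: labelled fibronectin 24 nM / Dosing: single dose, pinned / Times: 1 h cell attachment, overnight exposure to compound and label / Signal: fluorescence, ex 485 nm, em 525 nm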
MLL AF4-AF9 inh = inhibitors of human MLL-AF4/AF9 interaction; P42568; AlphaScreen, biotin-AF4 peptide binding to FLAG-AF9; inhibition, % at 10 µM; 350,000 tested, 0.47% active; AID 651704;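 active = every replicate reaching a set inhibition limit, whatever the replicate mean, cut at about 25% in these data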
Target sequence (P42568 whole entry, looked up): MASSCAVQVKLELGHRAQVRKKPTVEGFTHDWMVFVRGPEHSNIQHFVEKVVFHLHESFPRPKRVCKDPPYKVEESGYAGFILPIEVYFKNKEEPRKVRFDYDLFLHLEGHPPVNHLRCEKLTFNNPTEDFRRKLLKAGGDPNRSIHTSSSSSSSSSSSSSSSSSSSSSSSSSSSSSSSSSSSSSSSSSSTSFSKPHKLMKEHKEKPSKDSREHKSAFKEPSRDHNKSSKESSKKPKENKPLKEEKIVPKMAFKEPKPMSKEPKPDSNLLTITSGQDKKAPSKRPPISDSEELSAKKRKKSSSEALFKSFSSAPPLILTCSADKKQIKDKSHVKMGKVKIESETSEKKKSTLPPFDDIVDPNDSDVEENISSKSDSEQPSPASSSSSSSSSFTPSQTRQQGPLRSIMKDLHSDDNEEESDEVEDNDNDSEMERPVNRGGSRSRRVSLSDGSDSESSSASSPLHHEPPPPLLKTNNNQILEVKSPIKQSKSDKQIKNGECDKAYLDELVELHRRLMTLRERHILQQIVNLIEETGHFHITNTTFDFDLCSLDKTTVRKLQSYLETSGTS
Glyco luc inh = N-linked glycosylation inhibition. D54 ERlucT glycosylation luciferase reporter, 24 h; percent of 100 nM tunicamycin response. reporter increase, % at 12.5 µM. 360,000 tested, 0.23% active. AID 588692;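 active = mean luciferase reporter signal, scaled so untreated is 0 and the glycosylation-blocking control 100, at or above a set limit in every replicate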;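 note: luciferase carries N-glycosylation sites so blocking glycosylation raises the light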
EWS-Fli block = inhibitors of EWS/Fli oncoprotein transcriptional activity | A673 NR0B1-luciferase reporter, viability-normalised | inhibition, % at 12.6 µM | 350,000 tested, 0.67% active | AID 651661;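 active = mean inhibition of at least 50% after viability correction, with every replicate also passing that limit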;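 note: firefly luciferase signal divided by Alamar Blue viability fluorescence both relative to DMSO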
Each line names hits and unclear results; the compound was inactive in the other large screens; [ ] = dose if it differs, or a comment. This is a sample that favours compounds with a hit; in the whole collection about 2.5% have one here.

CCOc1ccc(CCN2C(=S)N([C@@H](Cc3ccc(O)cc3)CN3CCCC3CN3C(=S)NC[C@@H]3Cc3ccc(O)cc3)C[C@@H]2CC(C)C)cc1 (stereo partly drawn)	none
COc1ccccc1C(=O)Nc1ccc2c(c1)OC[C@H](C)N(C(C)=O)C[C@@H](C)[C@H](OC)CN(C)C2=O	none (no result: Glyco luc inh)
C[C@@H]1CN([C@@H](C)CO)S(=O)(=O)c2ccc(-c3ccncc3)cc2O[C@H]1CN(C)Cc1ccc(Oc2ccccc2)cc1	none (no result: PAX8 reporter, Glyco luc inh)
CCc1nc2ccc(C(=O)NCCOc3ccc(OC)cc3)cn2c1N(C)Cc1ccc(N(C)C)cc1	none (no result: FN deposit inh)
O=C1C(=O)N(CCN2CCOCC2)C(c2ccc(Cl)c(Cl)c2)/C1=C(/O)c1ccc2c(c1)OCO2 (stereo not drawn)	Env fusion inh 63 (no result: FN deposit inh)
CCN1CCN(Cc2ccc(NC(=O)c3ccc(C)c(NC(=O)c4ccnnc4)c3)cc2C(F)(F)F)CC1	none
COc1cc(C)cc(C(=O)C=Cc2ccccc2)c1O	Glyco luc inh 31
CNc1cncc(-c2cc(C)c(O)c(C)c2)n1	EWS-Fli block 52
CCOc1ccc(CCNC(=O)c2cc3sccc3n2CC)cc1OCC	Env fusion inh 65 (no result: MLL AF4-AF9 inh, EWS-Fli block)
CCCNC(=O)C1(C)CCN(Cc2ccc(OC)c3ccccc23)C1 (stereo not drawn)	none (no result: FN deposit inh)
COc1ccc2c3c([nH]c2c1)[C@H](CO)N(C(=O)c1ccccc1)CC31CCN(C(=O)CC2CC2)CC1	none (no result: Env fusion inh, PAX8 reporter, FN deposit inh, Glyco luc inh)
C[C@@H]1CCCCO[C@H](CN(C)S(=O)(=O)c2cn(C)cn2)[C@@H](C)CN([C@H](C)CO)C(=O)c2cc(NC(=O)Nc3ccc4c(c3)OCO4)ccc2O1	none (no result: PAX8 reporter, FN deposit inh, Glyco luc inh)
Brc1ccc2c(c1)C(C1=NCCN1)c1ccccc1CS2 (stereo not drawn)	Env fusion inh 61.9, EWS-Fli block 58.0
COc1ccc(S(=O)(=O)Nc2ccc3c(c2)CC(=O)N([C@H](C)CO)C[C@@H](C)[C@@H](CN(C)Cc2ccc(-c4ccccc4)cc2)O3)cc1	none (no result: FN deposit inh, Glyco luc inh)
Cc1sc2ncnc(N3CCN(S(=O)(=O)c4ccc(Br)cc4)CC3)c2c1C	Env fusion inh 78 (no result: FN deposit inh, EWS-Fli block)
O=C(NC1CCCCC1)N[C@@H]1CC[C@@H](CCNS(=O)(=O)c2ccc(F)cc2)O[C@@H]1CO	none (no result: FN deposit inh, Glyco luc inh)
CC(=O)N[C@@H]1CC[C@@H](CCNC(=O)C2CCC2)O[C@@H]1CO	none (no result: Glyco luc inh)
C[C@@H]1CC=CC[C@@H](c2ccc(F)cc2)NC(=O)[C@H](C)N(C)C(=O)c2ccccc2O1 (mixture of isomers)	none (no result: Env fusion inh, PAX8 reporter, MLL AF4-AF9 inh, Glyco luc inh, EWS-Fli block)
COc1ccc(S(=O)(=O)Nc2ccc3c(c2)C(=O)N([C@H](C)CO)C[C@@H](C)[C@@H](CN(C)Cc2ccc(C(F)(F)F)cc2)OCCCC[C@H](C)O3)cc1	Env fusion inh 74[16.7 µM], PAX8 reporter 105 (no result: Glyco luc inh)
COc1cccc(S(=O)(=O)N(C)C[C@@H]2Oc3cc(C4=CCCC4)ccc3S(=O)(=O)N([C@H](C)CO)C[C@H]2C)c1	none (no result: Glyco luc inh)
COc1ccccc1/C=N/Nc1nncc2ccccc12	none
CCCNC(=O)C[C@H]1CC[C@H]2[C@@H](COc3ccc(NC(=O)c4cccc(OC)c4)cc3C(=O)N2C)O1	none (no result: Glyco luc inh)
COc1ccccc1C(=O)Nc1ccc2c(c1)C(=O)N(C)[C@H]1CC[C@@H](CC(=O)NCc3ccc(Cl)c(Cl)c3)O[C@H]1CO2	none (no result: Env fusion inh, Glyco luc inh)
COc1ccc(CCNC(=O)N2c3ccccc3Sc3ccccc32)cc1	Env fusion inh 75 (no result: MLL AF4-AF9 inh, EWS-Fli block)
CC(C)NC(=O)Nc1ccc2c(c1)C(=O)N(C)[C@@H]1CC[C@@H](CC(=O)Nc3ccccc3)O[C@H]1CO2	none (no result: Glyco luc inh)
Cc1csc2ncnc(N3CCN(S(=O)(=O)c4cccc(C(F)(F)F)c4)CC3)c12	Env fusion inh 57 (no result: FN deposit inh)
CCCSc1nc(C)c2cc(C)cc(C)c2n1	none (no result: MLL AF4-AF9 inh, EWS-Fli block)
CC(C)(C)NC(=O)CSc1nc(-c2ccccc2)c(-c2ccccc2)[nH]1	Env fusion inh 63.8 (no result: PAX8 reporter, MLL AF4-AF9 inh, EWS-Fli block)
COc1cccc(C#Cc2ccc([C@H]3[C@@H](CO)N4C(=O)CN(C(=O)C5CC5)C[C@@H]34)cc2)c1	none (no result: Env fusion inh, FN deposit inh, Glyco luc inh)
